Laboratory results as given in ChEMBL document CHEMBL1125740, “Heterocyclic quinones. 17. A new in vivo active antineoplastic drug: 6,7-bis(1-aziridinyl)-4-[[3-(N,N-dimethylamino)propyl]amino]-5,8- quinazolinedione” (J Med Chem, 1991).
Where “and” joins values, the source holds several entries; their conditions need not be identical. Equal entries are not always repeated.

What was measured:
P388 [1] = assay: Compound was evaluated in vivo for antitumor activity after intraperitoneal administration against P388 (1313) for % increase in life span at an optimal dose of 0.2 mg/kg/injection; type: functional; details: Mus musculus, P388, ip
[2] = Compound was evaluated in vivo for antitumor activity against Lewis Lung cercinoma after injecting the compound intravenously for optimal dose; type: functional, Mus musculus
Outline: (§1)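 Lewis lung carcinoma: 10^6 cells implanted im into C57Bl/6-derived hosts. Drug given iv on days 5, 9 and 13, 10 mice per group. Median tumor burden and weight nadir recorded. Survivors were killed on day 19, and their lungs were fixed in Fekete solution so that macroscopic metastases could be counted.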

B16 [3] = assay: Compound was evaluated in vivo for antitumor activity against B16 melanoma after injecting the compound intravenously for total dose; type: functional, Mus musculus
[4] = Compound was evaluated in vivo for antitumor activity against colon adenocarcinoma 38 after injecting the compound intravenously for toxicity related death.; type: functional, Mus musculus
P388 [5] = assay: Compound was evaluated in vivo for antitumor activity after intraperitoneal administration against P388/L-PAM(14) for tumor free survivors at an optimal dose of 0.25 mg/kg/injection at 1,4,7,11 day schedule.; type: functional, Mus musculus
[6] = Compound was evaluated in vivo for antitumor activity against Glasgow osteogenic sarcoma after injecting the compound intravenously for total dose.; type: functional, Mus musculus
Outline: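 Glasgow osteogenic sarcoma in C57Bl/6-derived hosts: 30-60 mg fragments implanted sc by trocar on day 0. Drug given iv on days 3, 6 and 9, 7 mice per group. Tumors measured by caliper. Median tumor burden recorded on day 10. Body weight change per mouse recorded at nadir. Toxicity-related deaths counted.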

B16 [7] = assay: Compound was evaluated in vivo for antitumor activity against B16 melanoma 1 after injecting the compound intravenously for toxicity related death.; type: functional, Mus musculus
P388 [8] = assay: Compound was evaluated in vivo for antitumor activity after intraperitoneal administration against P388 (1303) for median day of death at an optimal dose of 0.75 mg/kg/injection; type: functional, Mus musculus
L1210 [9] = assay: Compound was evaluated in vivo for antitumor activity after intraperitoneal administration against L1210(935) for mortality range at an optimal dose of 0.4 mg/kg/injection at 1-4 day schedule.; type: functional, Mus musculus
Outline: (§2)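 L1210 leukemia, maintained in DBA/2 mice, was given ip as 10⁵ cells on day 0 to F1 hybrid or strain-of-origin mice over 18 g, in groups of 8. Dosing was ip from day 1, and mortality was checked daily. Median day of death counts dying mice only. %ILS = 100×(treated − control median day of death)/control median. Tumor-free survivors were counted on day 60. Weight change is g/mouse at nadir.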

[10] = Compound was evaluated in vivo for antitumor activity against Lewis Lung cercinoma after injecting the compound intravenously for median tumor burden; type: functional, Mus musculus; outline: as §1
M5076 [11] = assay: Compound was evaluated in vivo for antitumor activity against M5076 after injecting the compound intravenously for total dose.; type: functional, Mus musculus
L1210 [12] = assay: Compound was evaluated in vivo for antitumor activity after intraperitoneal administration against L1210(935)for % increase in life span at an optimal dose of 0.5 mg/kg/injection at 1 day schedule.; type: functional; details: Mus musculus, L1210, ip, 24 h; outline: as §2
P388 [13] = assay: Compound was evaluated in vivo for antitumor activity after intraperitoneal administration against P388 (1313) for total dose at an optimal dose of 0.4 mg/kg/injection; type: functional, Mus musculus
L1210 [14] = assay: Compound was evaluated in vivo for antitumor activity after intraperitoneal administration against L1210(935) for median day of death at an optimal dose of 0.5 mg/kg/injection at 1,4,7,11day schedule.; type: functional, Mus musculus; outline: as §2
M5076 [15] = assay: Compound was evaluated in vivo for antitumor activity against M5076 after injecting the compound intravenously for optimal dose; type: functional, Mus musculus
L1210 [16] = assay: Compound was evaluated in vivo for antitumor activity after intraperitoneal administration against L1210(935) for tumor free survivors at an optimal dose of 1 mg/kg/injection at 1 day schedule.; type: functional, Mus musculus; outline: as §2
L1210 [17] = assay: Compound was evaluated in vivo for antitumor activity after intraperitoneal administration against L1210(935)for change in body weight at an optimal dose of 0.125 mg/kg/injection at 1,4,7,11day schedule.; type: functional, Mus musculus; outline: as §2
L1210 [18] = assay: Inhibitory activity against L1210 cell growth; type: functional, cell-based; details: Mus musculus
Outline: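 L1210 cells were grown in RPMI 1640 with 2 mM glutamine and 20% heat-inactivated horse serum at 37 °C under 5% CO2. Drug was added in DMSO (0.5% final) to exponential cells seeded at 0.8×10^5 cells/mL. Coulter counts were done in triplicate at 48 h. IC50 was taken from a regression of probit % growth inhibition against log dose, from one experiment.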

L1210 [19] = assay: Compound was evaluated in vivo for antitumor activity after intraperitoneal administration against L1210(935) for total dose at an optimal dose of 1 mg/kg/injection at 1 day schedule.; type: functional, Mus musculus; outline: as §2
[20] = Compound was evaluated in vivo for antitumor activity against Lewis Lung cercinoma after injecting the compound intravenously for total dose.; type: functional, Mus musculus; outline: as §1
L1210 [21] = assay: Compound was evaluated in vivo for antitumor activity after intraperitoneal administration against L1210(935) for total dose at an optimal dose of 0.1 mg/kg/injection at 1-4 day schedule.; type: functional, Mus musculus; outline: as §2
P388 [22] = assay: Compound was evaluated in vivo for antitumor activity after intraperitoneal administration against P388 (1313) for mortality range at an optimal dose of 0.25 mg/kg/injection; type: functional, Mus musculus
P388 [23] = assay: Compound was evaluated in vivo for antitumor activity after intraperitoneal administration against P388 (1303) for tumor free survivors at an optimal dose of 0.75 mg/kg/injection on day 60; type: functional, Mus musculus
L1210 [24] = assay: Compound was evaluated in vivo for antitumor activity after intraperitoneal administration against L1210(935) for median day of death at an optimal dose of 0.1 mg/kg/injection at 1-4 day schedule.; type: functional, Mus musculus; outline: as §2
P388 [25] = assay: Compound was evaluated in vivo for antitumor activity after intraperitoneal administration against P388 (1313) for total dose at an optimal dose of 0.25 mg/kg/injection; type: functional, Mus musculus
[26] = Compound was evaluated in vivo for antitumor activity against mammary adenocarcinoma 16/C after injecting the compound intravenously for optimal dose; type: functional, Mus musculus
Outline: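 30-60 mg tumor fragments implanted sc by trocar on day 0 into C57Bl/6-derived hosts (B16) or C3H/He-derived hosts (16/C). Drug given iv on days 6, 9 and 13 (B16) or 6, 9 and 12 (16/C), 10 mice per group. Tumors measured by caliper. T/C % taken from median tumor burden of treated vs control groups on day 15 (B16) or day 14 (16/C). Body weight change per mouse recorded at nadir.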

[27] = Compound was evaluated in vivo for antitumor activity against Lewis Lung cercinoma after injecting the compound intravenously for change in body weight.; type: functional, Mus musculus; outline: as §1
P388 [28] = assay: Compound was evaluated in vivo for antitumor activity after intraperitoneal administration against P388/L-PAM(14) for % increase in life span at an optimal dose of 0.2 mg/kg/injection at 1,2,3,4 day schedule.; type: functional; details: Mus musculus, P388, ip
L1210 [29] = assay: Compound was evaluated in vivo for antitumor activity after intraperitoneal administration against L1210(935)for change in body weight at an optimal dose of 0.5 mg/kg/injection at 1 day schedule.; type: functional, Mus musculus; outline: as §2
P388 [30] = assay: Compound was evaluated in vivo for antitumor activity after intraperitoneal administration against P388/L-PAM(12) for change in body weight at an optimal dose of 0.75 mg/kg/injection; type: functional, Mus musculus
P388 [31] = assay: Compound was evaluated in vivo for antitumor activity after intraperitoneal administration against P388/L-PAM(14) for tumor free survivors at an optimal dose of 0.2 mg/kg/injection at 1,2,3,4 day schedule.; type: functional, Mus musculus

**Q.** With `CN(C)CCCNc1ncnc2c1C(=O)C(N1CC1)=C(N1CC1)C2=O` as the compound, how does the ILS at 0.2 mg/kg (P388 [1]) read?
**A.** 62%

**Q.** What about the Optimal dose [2] of the same compound?
**A.** 0.4 mg/kg and 0.2 mg/kg

**Q.** And the Total dose (B16 [3])?
**A.** 1.2 mg/kg

**Q.** What about the Toxicity [4] of the same compound?
**A.** 0

**Q.** What about the Survivors (P388 [5]) of the same compound?
**A.** 0

**Q.** What about the Total dose [6] of the same compound?
**A.** 1.08 mg/kg

**Q.** What about the Toxicity (B16 [7]) of the same compound?
**A.** 0

**Q.** And the “Median day of death” value (P388 [8])?
**A.** 18.5

**Q.** And the Mortality (L1210 [9])?
**A.** 20 days

**Q.** And the Tumor burden [10]?
**A.** 7717 mg and 7748 mg

**Q.** And the Total dose (M5076 [11])?
**A.** 4 mg/kg

**Q.** And the ILS at 0.5 mg/kg (L1210 [12])?
**A.** 27%

**Q.** What about the Optimal dose (P388 [13]) of the same compound?
**A.** 1.6 mg/kg

**Q.** And the “Median day of death” value (L1210 [14])?
**A.** 14

**Q.** What about the Optimal dose (M5076 [15]) of the same compound?
**A.** 1 mg/kg

**Q.** And the Survivors (L1210 [16])?
**A.** 0

**Q.** And the “Change in body weight” value (L1210 [17])?
**A.** 2.7 g mouse-1

**Q.** And the IC50 (L1210 [18])?
**A.** 0.00102 µg/mL and 2.7 nM

**Q.** And the Total dose (L1210 [19])?
**A.** 1 mg/kg

**Q.** What about the Total dose [20] of the same compound?
**A.** 1.2 mg/kg and 0.6 mg/kg

**Q.** And the Total dose (L1210 [21])?
**A.** 0.4 mg/kg

**Q.** And the Mortality (P388 [22])?
**A.** 27 days

**Q.** What about the Survivors (P388 [23]) of the same compound?
**A.** 0

**Q.** What about the “Median day of death” value (L1210 [24]) of the same compound?
**A.** 14

**Q.** What about the Optimal dose (P388 [25]) of the same compound?
**A.** 1 mg/kg

**Q.** What about the Optimal dose [26] of the same compound?
**A.** 0.4 mg/kg and 0.2 mg/kg

**Q.** And the “Change in body weight” value [27]?
**A.** 0.6 g mouse-1 and 1.1 g mouse-1

**Q.** What about the ILS at 0.2 mg/kg (P388 [28]) of the same compound?
**A.** 36%

**Q.** What about the “Change in body weight” value (L1210 [29]) of the same compound?
**A.** 0.3 g mouse-1

**Q.** And the “Change in body weight” value (P388 [30])?
**A.** -1 g mouse-1

**Q.** And the Survivors (P388 [31])?
**A.** 0
